Measurements from ChEMBL document CHEMBL2157987, “Benzimidazole bearing oxadiazole and triazolo-thiadiazoles nucleus: design and synthesis as anticancer agents” (2012).

Tests used:
Format in all cases: functional
OVCAR-3 = experiment: Cytotoxicity against human OVCAR3 cells after 48 hrs by SRB assay; settings: OVCAR-3, 48 h
How it was run: (§1)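 Five-dose NCI-60 panel screen: cells grown in RPMI 1640 with 5% FBS and 2 mM L-glutamine, preincubated 24 h at 37 °C, 5% CO2. Five 10-fold dilutions, 0.01–100 µM, applied for 48 h. Fixed with cold TCA (10% final), stained with 0.4% SRB, absorbance read at 515 nm. GI50, TGI and LC50 were taken from log concentration versus % growth curves using time-zero plates.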

SK-MEL-2 = experiment: Cytotoxicity against human SK-MEL-2 cells after 48 hrs by SRB assay; settings: SK-MEL-2, 48 h; how it was run: as §1
COLO 205 = experiment: Cytotoxicity against human COLO205 cells after 48 hrs by SRB assay; settings: COLO 205, 48 h; how it was run: as §1
UO-31 = experiment: Cytotoxicity against human UO31 cells after 48 hrs by SRB assay; settings: UO-31, 48 h
How it was run: (§2)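 Cells were grown in RPMI 1640 with 5% FBS and 2 mM L-glutamine, then held 24 h at 37 °C and 5% CO2 before dosing. TCA-fixed time-zero plates were kept. Compound was dissolved in DMSO and given at five 10-fold dilutions for 48 h. Cells were fixed with cold TCA (10% final), stained with 0.4% SRB and read at 515 nm. GI50, TGI and LC50 came from Ti/Tz/control growth formulas.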

OVCAR-5 = experiment: Cytotoxicity against human OVCAR5 cells after 48 hrs by SRB assay; settings: OVCAR-5, 48 h; how it was run: as §1
OVCAR-8 = experiment: Cytotoxicity against human OVCAR8 cells after 48 hrs by SRB assay; settings: OVCAR-8, 48 h; how it was run: as §1
786-0 = experiment: Cytotoxicity against human 786-0 cells after 48 hrs by SRB assay; settings: 786-0, 48 h; how it was run: as §1
OVCAR-4 = experiment: Cytotoxicity against human OVCAR4 cells after 48 hrs by SRB assay; settings: OVCAR-4, 48 h; how it was run: as §1
SNB-75 = experiment: Cytotoxicity against human SNB75 cells after 48 hrs by SRB assay; settings: SNB-75, 48 h; how it was run: as §2
A549 = experiment: Cytotoxicity against human A549 cells after 48 hrs by SRB assay; settings: A549, 48 h; how it was run: as §1
TK-10 = experiment: Cytotoxicity against human TK10 cells after 48 hrs by SRB assay; settings: TK-10, 48 h; how it was run: as §2
NCI-H460 = experiment: Cytotoxicity against human NCI-H460 cells after 48 hrs by SRB assay; settings: NCI-H460, 48 h; how it was run: as §1
SW-620 = experiment: Cytotoxicity against human SW620 cells after 48 hrs by SRB assay; settings: SW-620, 48 h; how it was run: as §2
NCI/ADR-RES = experiment: Cytotoxicity against human NCI/ADR-RES cells after 48 hrs by SRB assay; how it was run: as §1
T47D = experiment: Cytotoxicity against human T47D cells after 48 hrs by SRB assay; how it was run: as §2
HL-60(TB) = experiment: Cytotoxicity against human HL-60(TB) cells after 48 hrs by SRB assay; settings: HL-60, 48 h
How it was run: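 Human tumour line grown in RPMI 1640 with 5% FBS and 2 mM L-glutamine. Cells were plated and held 24 h at 37 °C/5% CO2 before dosing, and time-zero plates were TCA-fixed. Five 10-fold concentrations (0.01–100 µM) were added from DMSO stock and incubated 48 h. Cells were TCA-fixed, stained with 0.4% SRB and read at 515 nm. Values were calculated from growth curves relative to time-zero and control.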

SN12C = experiment: Cytotoxicity against human SN12C cells after 48 hrs by SRB assay; how it was run: as §2
NCI-H322M = experiment: Cytotoxicity against human NCI-H322M cells after 48 hrs by SRB assay; how it was run: as §1
KM12 = experiment: Cytotoxicity against human KM12 cells after 48 hrs by SRB assay; settings: KM12, 48 h; how it was run: as §1
SK-MEL-28 = experiment: Cytotoxicity against human SK-MEL-28 cells after 48 hrs by SRB assay; settings: SK-MEL-28, 48 h; how it was run: as §1
[1] = read-out: LC50 (the source's name)
[2] = read-out: pLC50 (the source's name) (converted)

Nc1cc(Br)c(-c2nnc(CCC(=O)c3nc4ccccc4[nH]3)o2)c(Br)c1 was tested, and the GI50 (OVCAR-3) was 2.63 µM, the LC50 (OVCAR-3; read-out: LC50) was over 100 µM and the TGI (OVCAR-3; read-out: TGI) was 6.98 µM. It also gave an LC50 (OVCAR-3; read-out: pLC50 (converted)) of over 100 µM, a TGI (OVCAR-3; read-out: pTGI (converted)) of 6.92 µM and a GI50 (SK-MEL-2) of 4.27 µM. For the same compound, the CC50 (SK-MEL-2; [1]) was over 100 µM, the TGI (SK-MEL-2; read-out: TGI) was over 100 µM and the CC50 (SK-MEL-2; [2]) was over 100 µM. The TGI (SK-MEL-2; read-out: pTGI) was over 100 µM, the GI50 (COLO 205) was 11.7 µM and the CC50 (COLO 205; [1]) was 80.1 µM. It also gave a TGI (COLO 205; read-out: TGI) of 30.8 µM, a CC50 (COLO 205; [2]) of 79.4 µM and a TGI (COLO 205; read-out: pTGI (converted)) of 30.9 µM. For the same compound, the GI50 (UO-31) was 4.07 µM, the CC50 (UO-31; [1]) was over 100 µM and the TGI (UO-31; read-out: TGI) was over 100 µM. For the same compound, the CC50 (UO-31; [2]) was over 100 µM, the TGI (UO-31; read-out: pTGI) was over 100 µM and the GI50 (OVCAR-5) was 29.5 µM. It also gave an LC50 (OVCAR-5; read-out: LC50) of over 100 µM, a TGI (OVCAR-5; read-out: TGI) of over 100 µM and an LC50 (OVCAR-5; read-out: pLC50 (converted)) of over 100 µM. It also gave a TGI (OVCAR-5; read-out: pTGI) of over 100 µM, a GI50 (OVCAR-8) of 21.4 µM and a CC50 (OVCAR-8; [1]) of over 100 µM. For the same compound, the TGI (OVCAR-8; read-out: TGI) was over 100 µM, the CC50 (OVCAR-8; [2]) was over 100 µM and the TGI (OVCAR-8; read-out: pTGI) was over 100 µM. The GI50 (786-0) was 20.9 µM, the LC50 (786-0; read-out: LC50) was over 100 µM and the TGI (786-0; read-out: TGI) was 61.7 µM. For the same compound, the LC50 (786-0; read-out: pLC50 (converted)) was over 100 µM, the TGI (786-0; read-out: pTGI (converted)) was 61.7 µM and the GI50 (OVCAR-4) was 5.5 µM. It also gave an LC50 (OVCAR-4; read-out: LC50) of over 100 µM, a TGI (OVCAR-4; read-out: TGI) of 78.2 µM and an LC50 (OVCAR-4; read-out: pLC50 (converted)) of over 100 µM. It also gave a TGI (OVCAR-4; read-out: pTGI (converted)) of 77.6 µM, a GI50 (SNB-75) of 2.95 µM and a CC50 (SNB-75; [1]) of over 100 µM. It also gave a TGI (SNB-75; read-out: TGI) of 20.5 µM, a CC50 (SNB-75; [2]) of over 100 µM and a TGI (SNB-75; read-out: pTGI (converted)) of 20.4 µM. It also gave a GI50 (A549) of 27.5 µM, a CC50 (A549; [1]) of over 100 µM and a TGI (A549; read-out: TGI) of over 100 µM. The CC50 (A549; [2]) was over 100 µM, the TGI (A549; read-out: pTGI) was over 100 µM and the GI50 (TK-10) was 36.3 µM. The LC50 (TK-10; read-out: LC50) was over 100 µM, the TGI (TK-10; read-out: TGI) was over 100 µM and the LC50 (TK-10; read-out: pLC50 (converted)) was over 100 µM. It also gave a TGI (TK-10; read-out: pTGI) of over 100 µM, a GI50 (NCI-H460) of 3.98 µM and a CC50 (NCI-H460; [1]) of over 100 µM. It also gave a TGI (NCI-H460; read-out: TGI) of 20.1 µM, a CC50 (NCI-H460; [2]) of over 100 µM and a TGI (NCI-H460; read-out: pTGI (converted)) of 20 µM. The GI50 (SW-620) was 3.31 µM, the CC50 (SW-620; [1]) was over 100 µM and the TGI (SW-620; read-out: TGI) was over 100 µM. For the same compound, the CC50 (SW-620; [2]) was over 100 µM, the TGI (SW-620; read-out: pTGI) was over 100 µM and the GI50 (NCI/ADR-RES) was 22.4 µM. For the same compound, the CC50 (NCI/ADR-RES; [1]) was over 100 µM, the TGI (NCI/ADR-RES; read-out: TGI) was over 100 µM and the CC50 (NCI/ADR-RES; [2]) was over 100 µM. For the same compound, the TGI (NCI/ADR-RES; read-out: pTGI) was over 100 µM, the GI50 (T47D) was 23.4 µM and the LC50 (T47D; read-out: LC50) was over 100 µM. For the same compound, the TGI (T47D; read-out: TGI) was over 100 µM, the LC50 (T47D; read-out: pLC50 (converted)) was over 100 µM and the TGI (T47D; read-out: pTGI) was over 100 µM. The GI50 (HL-60(TB)) was 3.47 µM, the CC50 (HL-60(TB); [1]) was over 100 µM and the TGI (HL-60(TB); read-out: TGI) was over 100 µM. For the same compound, the CC50 (HL-60(TB); [2]) was over 100 µM, the TGI (HL-60(TB); read-out: pTGI) was over 100 µM and the GI50 (SN12C) was 29.5 µM. It also gave a CC50 (SN12C; [1]) of over 100 µM, a TGI (SN12C; read-out: TGI) of over 100 µM and a CC50 (SN12C; [2]) of over 100 µM. For the same compound, the TGI (SN12C; read-out: pTGI) was over 100 µM, the GI50 (NCI-H322M) was 8.13 µM and the CC50 (NCI-H322M; [1]) was over 100 µM. For the same compound, the TGI (NCI-H322M; read-out: TGI) was over 100 µM, the CC50 (NCI-H322M; [2]) was over 100 µM and the TGI (NCI-H322M; read-out: pTGI) was over 100 µM. It also gave a GI50 (KM12) of 3.72 µM, a CC50 (KM12; [1]) of over 100 µM and a TGI (KM12; read-out: TGI) of 18 µM. It also gave a CC50 (KM12; [2]) of over 100 µM, a TGI (KM12; read-out: pTGI (converted)) of 18.2 µM and a GI50 (SK-MEL-28) of 6.31 µM. It also gave a CC50 (SK-MEL-28; [1]) of over 100 µM, a TGI (SK-MEL-28; read-out: TGI) of 79 µM and a CC50 (SK-MEL-28; [2]) of over 100 µM. It also gave a TGI (SK-MEL-28; read-out: pTGI (converted)) of 79.4 µM.
